Test results from ChEMBL document CHEMBL2021905, “Structure-activity relationship of novel menaquinone-4 analogues: modification of the side chain affects their biological activities” (J Med Chem, 2012).

Legend:
MG-63 [1] = assay: Prodrug conversion in human MG63 cells assessed as formation of deuterium 2-methyl-3-((2E,6E,10E)-3,7,11,15-tetramethylhexadeca-2,6,10,14-tetraenyl)naphthalene-1,4-dione at 1 uM for 24 hrs by LC-APCI-MS/MS analysis; type: ADME, cell-based; conditions: mg-63, 24 h
Method in brief: (§1)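 MG-63 human osteosarcoma cells incubated with compound at a final 1.0 μM, 37 °C, 24 h. Cellular vitamin K compounds extracted with hexane. Converted menaquinone-4 and its epoxide quantified by LC-APCI-MS/MS. Three independent experiments; mean ± SD.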

MG-63 [2] = assay: Prodrug conversion in human MG63 cells assessed as formation of deuterium 1a-methyl-7a-((2E,6E,10E)-3,7,11,15-tetramethylhexadeca-2,6,10,14-tetraenyl)naphtho[2,3-b]oxirene-2,7(1aH,7aH)-dione at 1 uM for 24 hrs by LC-APCI-MS/MS analysis; type: ADME, cell-based; conditions: mg-63, 24 h; method in brief: as §1
[3] = molecular target: T1, Nuclear receptor subfamily 1 group I member 2 (Homo sapiens, UniProt O75469); assay: (§2) Induction of human SXR transcriptional activity expressed in human HepG2 cells coexpressing GAL4 at 5 X 10^-6 M after 48 hrs by luciferase reporter gene assay relative to vehicle-treated control; type: cell-based; conditions: hepg2, 48 h, 5 µM
T1 sequence (O75469 whole entry): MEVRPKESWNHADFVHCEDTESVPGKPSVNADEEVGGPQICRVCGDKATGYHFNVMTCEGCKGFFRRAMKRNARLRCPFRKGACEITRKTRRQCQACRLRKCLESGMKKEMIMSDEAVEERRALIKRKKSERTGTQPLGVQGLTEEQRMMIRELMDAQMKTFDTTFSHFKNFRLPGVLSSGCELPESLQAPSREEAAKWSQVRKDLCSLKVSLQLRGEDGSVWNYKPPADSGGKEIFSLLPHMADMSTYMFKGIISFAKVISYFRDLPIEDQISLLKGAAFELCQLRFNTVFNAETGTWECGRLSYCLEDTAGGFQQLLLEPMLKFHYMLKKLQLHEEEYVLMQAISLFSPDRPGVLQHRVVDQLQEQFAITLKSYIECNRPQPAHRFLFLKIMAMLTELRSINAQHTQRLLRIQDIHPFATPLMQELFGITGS
Method in brief: (§3)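 HepG2 cells (2 × 10^5 per well), maintained in Eagle's modified medium with 10% FCS and 1% each penicillin/streptomycin, transfected with pM-SXR (GAL4 fusion), pGVP2-GAL2 reporter and pRL-CMV. 24 h after transfection, treated in fresh medium with compound or ethanol vehicle for 48 h. Dual-luciferase read-out, firefly normalized to Renilla. Three independent experiments; mean ± SD.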

MG-63 [4] = assay: Prodrug conversion in human MG63 cells assessed as formation of MK-4 at 1 uM for 24 hrs by LC-APCI-MS/MS analysis; type: ADME, cell-based; conditions: mg-63, 24 h; method in brief: as §1
[5] = molecular target: T2, SXR (nuclear receptor subfamily 1 group I member 2) (Homo sapiens, UniProt O75469); assay: as §2; type: cell-based; conditions: HepG2 cells expressing human SXR and GAL4, read-out: FC; method in brief: as §3
T2 sequence (O75469 whole entry): T1 sequence (O75469 whole entry)

[2H]c1c([2H])c([2H])c2c(c1[2H])C(=O)C(C/C=C/CC/C=C(\C)CC/C=C(\C)CCC=C(C)C)=C(C([2H])([2H])[2H])C2=O
Drug metabolism (MG-63 [1]): Active
Drug metabolism (MG-63 [2]): Active
Activity [3]: Active
Drug metabolism (MG-63 [4]): Active

[2H]c1c([2H])c([2H])c2c(c1[2H])C(=O)C(C/C=C(\C)CC/C=C(\C)CC/C=C/CCC=C(C)C)=C(C([2H])([2H])[2H])C2=O
Drug metabolism (MG-63 [1]): Active
Drug metabolism (MG-63 [2]): Active
Activity [3]: Active
Drug metabolism (MG-63 [4]): Active

[2H]c1c([2H])c([2H])c2c(c1[2H])C(=O)C(C/C=C(\C)CCCC(C)CCCC(C)CCC=C(C)C)=C(C([2H])([2H])[2H])C2=O (centres undefined)
Activity [3]: Not Active

[2H]c1c([2H])c([2H])c2c(c1[2H])C(=O)C(C/C=C(\C)CC/C=C/CC/C=C(\C)CCC=C(C)C)=C(C([2H])([2H])[2H])C2=O
Drug metabolism (MG-63 [1]): Active
Drug metabolism (MG-63 [2]): Active
Activity [3]: Active
Drug metabolism (MG-63 [4]): Active

[2H]c1c([2H])c([2H])c2c(c1[2H])C(=O)C(C/C=C(\C)CC/C=C(\C)CC/C=C(\C)CC/C=C/C)=C(C([2H])([2H])[2H])C2=O
Drug metabolism (MG-63 [1]): Active
Drug metabolism (MG-63 [2]): Active
Activity [3]: Active
Drug metabolism (MG-63 [4]): Active

[2H]c1c([2H])c([2H])c2c(c1[2H])C(=O)C(C/C=C(\C)CCCC(C)CCCC(C)CCCC(C)C)=C(C([2H])([2H])[2H])C2=O (centres undefined)
Activity [3]: Not Active

[2H]c1c([2H])c([2H])c2c(c1[2H])C(=O)C(C/C=C(\C)CC/C=C(\C)CC/C=C(\C)CCC=C(C)C)=C(C([2H])([2H])[2H])C2=O
fold induction at 48 h, 5 µM [5]: 7

[2H]c1c([2H])c([2H])c2c(c1[2H])C(=O)C(CCC(C)CCCC(C)CCCC(C)CCCC(C)C)=C(C([2H])([2H])[2H])C2=O (centres undefined)
Activity [3]: Not Active

[2H]c1c([2H])c([2H])c2c(c1[2H])C(=O)C(C/C=C(\C)CCCC(C)CC/C=C(\C)CCC=C(C)C)=C(C([2H])([2H])[2H])C2=O (centres undefined)
Activity [3]: Active

[2H]c1c([2H])c([2H])c2c(c1[2H])C(=O)C(C/C=C(\C)CC([2H])([2H])/C=C(/CC/C=C(\C)CCC=C(C)C)C([2H])([2H])[2H])=C(C([2H])([2H])[2H])C2=O
Drug metabolism (MG-63 [1]): Active
Drug metabolism (MG-63 [2]): Active
Drug metabolism (MG-63 [4]): Active
